Data as given in ChEMBL document CHEMBL1121883, “1-(Naphthylalkyl)-1H-imidazole derivatives, a new class of anticonvulsant agents” (J Med Chem, 1981).
Several values for one entry are separate records, joined by “and”; a condition that tells them apart may be missing. Equal values may be shown once.

Assays:
[1] = test system: Mus musculus; test: Protective index is defined as ND50 (i.p.) divided by MES ED50(i.p.); type: functional
How it was run: (§1)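 Ratio of ND50 from the wire traction test to MES ED50, both measured by the same route (ip or oral) in the same animals. Quantal dose-response data for each were evaluated by Litchfield-Wilcoxon.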

[2] = test system: Mus musculus; test: Dose of compound causing a neurological deficit in 50% of mice after ip administration; 32-90; type: functional
How it was run: (§2)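 Traction test in male Hilltop ICR-derived mice (19-30 g, groups of 8-10) just before electroshock, 15 min after ip or 30 min after oral dosing. Mice placed on a 16-gauge, 65-cm copper wire 40 cm above the table; deficit scored as failure to stay on for 10 s. ND50 with 95% limits by Litchfield-Wilcoxon.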

[3] = test system: Mus musculus; test: Compound was evaluated for anticonvulsant activity by maximal electroshock assay(MES) in mice after ip administration; 14-33; type: functional
How it was run: (§3)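 Male Hilltop ICR-derived mice (19-30 g), groups of 8-10, dosed ip with compound or aqueous vehicle. After 15 min pretreatment, a transcorneal 60-Hz, 50 mA shock was given for 0.2 s. Just before the shock, each mouse was tested on a horizontal wire (10 s). Quantal data were analysed by Litchfield-Wilcoxon to give ED50 with 95% confidence limits.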

[4] = test system: Mus musculus; test: Dose of compound causing a neurological deficit in 50% of mice after ip administration; 57-91; type: functional; how it was run: as §2
[5] = test system: Mus musculus; test: Compound was evaluated for anticonvulsant activity by maximal electroshock assay(MES) in mice after ip administration; 18-48; type: functional; how it was run: as §3
[6] = test system: Mus musculus; test: Compound was evaluated for anticonvulsant activity by maximal electroshock assay(MES) in mice after ip administration; 22-80; type: functional; how it was run: as §3
[7] = test system: Mus musculus; test: Dose causing a neurological deficit in 50% of mice after ip administration.; type: functional; how it was run: as §2
[8] = (§4) Lethal dose was measured in mice after ip administration.; type: toxicity, organism-based; details: mouse, in vivo
How it was run: (§5)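 Male Simonsen ICR-derived mice (16-24 g), groups of three, given compound ip in increasing doses within a behavioral screen. Deaths counted on day 5, and LD50 estimated from 5-day survival. Quantal data analysed by the Litchfield-Wilcoxon method.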

[9] = test system: Mus musculus; test: Compound was evaluated for anticonvulsant activity by maximal electroshock assay(MES) in mice after ip administration; type: functional; how it was run: as §3
[10] = test system: Mus musculus; test: Dose of compound causing a neurological deficit in 50% of mice after ip administration; type: functional; how it was run: as §2
[11] = test system: Rattus norvegicus; test: Compound was evaluated for anticonvulsant activity by maximal electroshock assay(MES) in rat after po administration; 15-36; type: functional
How it was run: (§6)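 Male Simonsen Sprague-Dawley-derived rats, 80-110 g, groups of 8-10, dosed with compound or aqueous vehicle; pretreatment 15 min after ip or 30 min after oral dosing. Transcorneal electroshock, 150 mA, 60 Hz, 0.2 s, given after the wire test. ED50 with 95% confidence limits from quantal data by Litchfield-Wilcoxon.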

[12] = test system: Mus musculus; test: Compound was evaluated for anticonvulsant activity by maximal electroshock assay(MES) in mice after po administration; 15-26; type: functional
How it was run: (§7)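 Male Hilltop ICR-derived mice (19-30 g), groups of 8-10, given compound or aqueous vehicle orally. The transcorneal 60-Hz shock (50 mA, 0.2 s) followed a 30 min pretreatment and a wire-hang neurological check (10 s). ED50 and 95% confidence limits were obtained from quantal data by the Litchfield-Wilcoxon method.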

[13] = test system: Mus musculus; test: Dose of compound causing a neurological deficit in 50% of mice after ip administration; 41-246; type: functional; how it was run: as §2
[14] = test system: Rattus norvegicus; test: Dose of compound causing a neurological deficit in 50% of rat after ip administration.; type: functional
How it was run: (§8)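 Rats (Simonsen Sprague-Dawley-derived, 80-110 g, groups of 8-10) placed on a suspended 16-gauge, 65-cm copper wire just before electroshock. Deficit scored as inability to remain for 8 s. Pretreatment was 15 min ip or 30 min oral. Quantal data analysed by Litchfield-Wilcoxon to give ND50 with 95% limits.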

[15] = test system: Rattus norvegicus; test: Compound was evaluated for anticonvulsant activity by maximal electroshock assay(MES) in rat after ip administration; 3.8-8.4; type: functional
[16] = test system: Mus musculus; test: Protective index defined as ND50 (p.o.) divided by MES ED50(op); type: functional; how it was run: as §1
[17] = test system: Mus musculus; test: Dose of compound causing a neurological deficit in 50% of mice after po administration.; type: functional; how it was run: as §2
[18] = test system: Mus musculus; test: Compound was evaluated for anticonvulsant activity by maximal electroshock assay(MES) in mice after ip administration; 8-13; type: functional; how it was run: as §3
[19] = test system: Rattus norvegicus; test: Dose of compound causing a neurological deficit in 50% of rat after po administration.; type: functional; how it was run: as §8
[20] = test system: Mus musculus; test: Anticonvulsant activity in mouse maximal electroshock assay following i.p. administration.; type: functional; details: ip; how it was run: as §3
[21] = test system: Rattus norvegicus; test: Dose of compound causing a neurological deficit in 50% of rat after po administration.
[22] = test system: Mus musculus; test: Compound was evaluated for anticonvulsant activity by maximal electroshock assay(MES) in mice after po administration.; type: functional; how it was run: as §7
[23] = test system: Mus musculus; test: Dose causing a neurological deficit in 50% of mice following p.o. administration.; type: functional; how it was run: as §2
[24] = test system: Rattus norvegicus; test: Compound was evaluated for anticonvulsant activity by maximal electroshock assay(MES) in rat after po administration.
[25] = test system: Mus musculus; test: Dose of compound causing a neurological deficit in 50% of mice after ip administration; 80-115; type: functional; how it was run: as §2
[26] = test system: Rattus norvegicus; test: Compound was evaluated for anticonvulsant activity by maximal electroshock assay(MES) in rat after po administration; 30-125; type: functional; how it was run: as §6
[27] = test system: Mus musculus; test: Compound was evaluated for anticonvulsant activity by maximal electroshock assay(MES) in mice after po administration; 55-125; type: functional; how it was run: as §7
[28] = test system: Rattus norvegicus; test: Dose of compound causing a neurological deficit in 50% of rat after ip administration; 119-211; type: functional; how it was run: as §8
[29] = test system: Rattus norvegicus; test: Compound was evaluated for anticonvulsant activity by maximal electroshock assay(MES) in rat after ip administration; 14-33; type: functional
[30] = test system: Mus musculus; test: Compound was evaluated for anticonvulsant activity by maximal electroshock assay(MES) in mice after ip administration; 31-39; type: functional; how it was run: as §3
[31] = test system: Rattus norvegicus; test: Compound was evaluated for anticonvulsant activity by maximal electroshock assay(MES) in rat after po administration; 13-39; type: functional; how it was run: as §6
[32] = test system: Rattus norvegicus; test: Compound was evaluated for anticonvulsant activity by maximal electroshock assay(MES) in rat after ip administration; 0.6-6.6; type: functional
[33] = test system: Mus musculus; test: Compound was evaluated for anticonvulsant activity by maximal electroshock assay(MES) in mice after ip administration; 11-18; type: functional; how it was run: as §3
[34] = test system: Mus musculus; test: Compound was evaluated for anticonvulsant activity by maximal electroshock assay(MES) in mice after po administration; 37-60; type: functional; how it was run: as §7
[35] = test system: Mus musculus; test: as §4; type: functional; how it was run: as §5
[36] = test system: Mus musculus; test: Dose of compound causing a neurological deficit in 50% of mice after ip administration; 66-92; type: functional; how it was run: as §2

COc1c(C(=O)Cn2ccnc2)ccc2ccccc12.Cl
PI [1]: 2.2
ND50 [2]: 51 mg/kg
ED50 [3]: 23 mg/kg

Cc1ccccc1OC(Cn1ccnc1)c1ccc2ccccc2c1.Cl (centres undefined)
ND50 [4]: 70 mg/kg
PI [1]: 2.1
ED50 [5]: 33 mg/kg

Cl.O=C(Cn1ccnc1)c1ccc2cc(Br)ccc2c1
ED50 [6]: 41 mg/kg

CCSC(Cn1ccnc1)(SCC)c1ccc2ccccc2c1.Cl
PI [1]: 2.2
ND50 [7]: 78 mg/kg
LD50 [8]: > 100 mg/kg

CSC(Cn1ccnc1)(SC)c1ccc2ccccc2c1.Cl
PI [1]: 0.9
ND50 [7]: 29 mg/kg
LD50 [8]: > 100 mg/kg

C[S+]([O-])C(Cn1ccnc1)c1ccc2ccccc2c1.Cl (centres undefined)
ED50 [9]: > 40 mg/kg
ND50 [10]: >40 mg/kg

Cl.O=C(CCn1ccnc1)c1ccc2ccccc2c1
ED50 [11]: 25 mg/kg
ED50 [12]: 20 mg/kg
ND50 [13]: 60 mg/kg
ND50 [14]: >60 mg/kg
ED50 [15]: 5.9 mg/kg
PI [16]: >5 and >4
ND50 [17]: >100 mg/kg
PI [1]: 6 and >10
ED50 [18]: 10 mg/kg
ND50 [19]: >100 mg/kg

Cc1cc2cccc(C(=O)Cn3ccnc3)c2cc1C.Cl
PI [1]: >3.8
ND50 [7]: >300 mg/kg
ED50 [20]: 80 mg/kg

Cl.c1ccc2cc(C3(CCn4ccnc4)SCCS3)ccc2c1
PI [1]: 2.2
ND50 [7]: 33 mg/kg
ED50 [20]: 15 mg/kg

Cl.c1ccc2cc(CCn3ccnc3)ccc2c1
ND50 [21]: >100 mg/kg
PI [16]: >2.1
ED50 [22]: 47 mg/kg
PI [1]: 1.4
ND50 [7]: 31 mg/kg
ND50 [23]: >100 mg/kg
ED50 [24]: 54 mg/kg
ED50 [20]: 22 mg/kg
LD50 [8]: > 100 mg/kg

OC(Cn1ccnc1)c1ccc2ccccc2c1 (centres undefined)
LD50 [8]: > 300 mg/kg

OC(Cn1ccnc1)c1cccc2ccccc12 (centres undefined)
ND50 [25]: 89 mg/kg
ED50 [26]: 62 mg/kg
ED50 [27]: 82 mg/kg
ND50 [28]: 153 mg/kg
PI [16]: >3.7 and >4.8
PI [1]: 2.6 and 6.4
ED50 [29]: 24 mg/kg
ED50 [30]: 34 mg/kg
ND50 [19]: >300 mg/kg
ND50 [23]: >300 mg/kg
LD50 [8]: > 300 mg/kg

Cl.O=C(Cn1ccnc1)c1ccc2ccccc2c1 [NAFIMIDONE HYDROCHLORIDE]
ED50 [31]: 26 mg/kg
ED50 [32]: 1.7 mg/kg
ND50 [14]: >100 mg/kg
PI [16]: >4.2
ED50 [33]: 15 mg/kg
ND50 [19]: >100 mg/kg
ED50 [34]: 48 mg/kg
LD50 [35]: > 100 mg/kg
ND50 [23]: >200 mg/kg
ND50 [36]: 83 mg/kg

CCC1(c2ccccc2)C(=O)NC(=O)NC1=O [PHENOBARBITAL]
PI [16]: 1.9
ED50 [22]: 19 mg/kg
PI [1]: 2
ND50 [7]: 30 mg/kg
ND50 [23]: 36 mg/kg
ED50 [20]: 15 mg/kg
LD50 [8]: > 100 mg/kg
